Converted amounts (≈) assume the structure as drawn.
Legend:
Format in all cases: functional
Escherichia coli [1] = assay: Antimicrobial activity against Escherichia coli measured after overnight incubation by susceptibility test
In short: (§1)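 MIC by agar dilution: about 10^4 organisms applied with a replicating device onto brain-heart infusion agar holding twofold dilutions of drug; plates incubated overnight at 37 °C under anaerobic conditions (Gas Pak environment); MIC read as lowest inhibiting concentration.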

Salmonella enterica [2] = assay: Antimicrobial activity against Salmonella choleraesuis measured after overnight incubation by susceptibility test
In short: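 MIC by agar dilution: about 10^4 organisms applied with a replicating device onto brain-heart infusion agar containing twofold dilutions of the quinoxaline 1,4-dioxide; incubated overnight at 37 °C under anaerobic conditions (Gas Pak).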

Pasteurella multocida [3] = assay: Antimicrobial activity against Pasteurella multocida measured after overnight incubation by susceptibility test; in short: as §1
Streptococcus pyogenes [4] = assay: Antimicrobial activity against Streptococcus pyogenes measured after overnight incubation by susceptibility test; in short: as §1
Escherichia coli [5] = assay: Antimicrobial activity against Escherichia coli infected in mouse compound administered orally at 0.5 hr, 4 hrs and 24 hrs post infection; settings: po, read-out: PD50
In short: (§2)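 Male and female mice, 11–13 g. Acute systemic infection by intraperitoneal inoculation of 1–10 times the organism count killing 100% of untreated mice in 4 days; standardized cultures suspended in 5% hog gastric mucin. Treated 0.5 h after infection, again at 4.0 h and at 24 h. PD50 (50% protective dose) calculated by probit method.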

Escherichia coli [6] = assay: Antimicrobial activity against Escherichia coli infected in mouse compound administered subcutaneously at 0.5 hr, 4 hrs and 24 hrs post infection; settings: sc, read-out: PD50; in short: as §2
Salmonella enterica [7] = assay: Antimicrobial activity against Salmonella choleraesuis infected in mouse compound administered orally at 0.5 hr, 4 hrs and 24 hrs post infection; settings: po, read-out: PD50; in short: as §2
Salmonella enterica [8] = assay: Antimicrobial activity against Salmonella choleraesuis infected in mouse compound administered subcutaneously at 0.5 hr, 4 hrs and 24 hrs post infection; settings: sc, read-out: PD50; in short: as §2
Pasteurella multocida [9] = assay: Antimicrobial activity against Pasteurella multocida infected in mouse compound administered orally at 0.5 hr, 4 hrs and 24 hrs post infection; settings: po, read-out: PD50
In short: (§3)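 Infections in male and female mice (11–13 g), given intraperitoneally at one to ten times the inoculum lethal to all nonmedicated mice within 4 days. Standardized cultures were suspended in brain-heart infusion broth. Doses were given at 0.5, 4.0 and 24 h post-infection. The 50% protective dose was derived by probit analysis.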

Pasteurella multocida [10] = assay: Antimicrobial activity against Pasteurella multocida infected in mouse compound administered subcutaneously at 0.5 hr, 4 hrs and 24 hrs post infection; settings: sc, read-out: PD50; in short: as §3
Streptococcus pyogenes [11] = assay: Antimicrobial activity against Streptococcus pyogenes infected in mouse compound administered orally at 0.5 hr, 4 hrs and 24 hrs post infection; settings: po, read-out: PD50; in short: as §3
Streptococcus pyogenes [12] = assay: Antimicrobial activity against Streptococcus pyogenes infected in mouse compound administered subcutaneously at 0.5 hr, 4 hrs and 24 hrs post infection; settings: sc, read-out: PD50; in short: as §3
Escherichia coli [13] = assay: Ratio of PD50 for Escherichia coli infected in po dosed mouse to PD50 for Escherichia coli infected in sc dosed mouse
Salmonella enterica [14] = assay: Ratio of PD50 for Salmonella choleraesuis infected in po dosed mouse to PD50 for Salmonella choleraesuis infected in sc dosed mouse
Pasteurella multocida [15] = assay: Ratio of PD50 for Pasteurella multocida infected in po dosed mouse to PD50 for Pasteurella multocida infected in sc dosed mouse
Streptococcus pyogenes [16] = assay: Ratio of PD50 for Streptococcus pyogenes infected in po dosed mouse to PD50 for Streptococcus pyogenes infected in sc dosed mouse

Structure (SMILES)	MIC (Escherichia coli [1]) [µg/mL]	MIC (Salmonella enterica [2]) [µg/mL]	MIC (Pasteurella multocida [3]) [µg/mL]	MIC (Streptococcus pyogenes [4]) [µg/mL]	ED50 (Escherichia coli [5]) [mg/kg]	ED50 (Escherichia coli [6]) [mg/kg]	ED50 (Salmonella enterica [7]) [mg/kg]	ED50 (Salmonella enterica [8]) [mg/kg]	ED50 (Pasteurella multocida [9]) [mg/kg]	ED50 (Pasteurella multocida [10]) [mg/kg]	ED50 (Streptococcus pyogenes [11]) [mg/kg]	ED50 (Streptococcus pyogenes [12]) [mg/kg]	Ratio (Escherichia coli [13])	Ratio (Salmonella enterica [14])	Ratio (Pasteurella multocida [15])	Ratio (Streptococcus pyogenes [16])
CC(=O)c1ccc2c(c1)[n+]([O-])c(C)c(C(N)=O)[n+]2[O-]	0.39 (≈ 1.49 µM)	0.39 (≈ 1.49 µM)	0.39 (≈ 1.49 µM)	0.19 (≈ 0.727 µM)	12.6	10.9	9.9	7.6	13.6	11.7	70	54				
CC(=O)c1ccc2c(c1)[n+]([O-])c(C(N)=O)c(C)[n+]2[O-]	0.39 (≈ 1.49 µM)	0.19 (≈ 0.727 µM)	0.19 (≈ 0.727 µM)	0.39 (≈ 1.49 µM)	13	5.6	9.1	4.5	12.7	7.7	15	9.2	2	2	2	2
